Laboratory results: ChEMBL document CHEMBL1154527, “Tethered indoles as functionalizable ligands for the estrogen receptor” (Bioorg Med Chem Lett, 2009)

How the values were obtained:
[1] = molecular target: Estrogen receptor beta (Homo sapiens) (UniProt Q92731); assay: Relative binding affinity to ERbeta by radiometric binding assay relative to estradiol
How it was run: (§1)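 RBA values for the PAMAM-dendrimer conjugate are calculated from the concentration of attached ligand rather than that of the conjugate.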

[2] = molecular target: T1, Estrogen receptor (Homo sapiens) (UniProt P03372); assay: Relative binding affinity to ERalpha by radiometric binding assay relative to estradiol; how it was run: as §1
T1 sequence (whole entry): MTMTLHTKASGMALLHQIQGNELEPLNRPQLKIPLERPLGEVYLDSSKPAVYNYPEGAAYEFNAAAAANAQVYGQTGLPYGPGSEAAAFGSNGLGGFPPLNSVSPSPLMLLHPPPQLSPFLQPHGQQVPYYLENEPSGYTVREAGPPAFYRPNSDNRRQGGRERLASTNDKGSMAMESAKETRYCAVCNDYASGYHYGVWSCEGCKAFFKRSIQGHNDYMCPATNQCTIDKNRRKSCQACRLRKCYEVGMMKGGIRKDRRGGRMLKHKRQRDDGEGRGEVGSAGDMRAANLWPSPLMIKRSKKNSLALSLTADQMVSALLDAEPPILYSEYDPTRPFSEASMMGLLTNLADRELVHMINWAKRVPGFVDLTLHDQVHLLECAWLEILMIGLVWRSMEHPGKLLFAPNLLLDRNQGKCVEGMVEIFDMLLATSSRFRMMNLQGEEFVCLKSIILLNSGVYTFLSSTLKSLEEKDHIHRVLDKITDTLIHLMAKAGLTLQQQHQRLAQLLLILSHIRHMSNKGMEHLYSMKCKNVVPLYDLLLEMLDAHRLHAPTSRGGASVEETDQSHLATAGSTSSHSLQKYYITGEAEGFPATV

Chain of Estrogen receptor beta (Homo sapiens) (Q92731 whole entry): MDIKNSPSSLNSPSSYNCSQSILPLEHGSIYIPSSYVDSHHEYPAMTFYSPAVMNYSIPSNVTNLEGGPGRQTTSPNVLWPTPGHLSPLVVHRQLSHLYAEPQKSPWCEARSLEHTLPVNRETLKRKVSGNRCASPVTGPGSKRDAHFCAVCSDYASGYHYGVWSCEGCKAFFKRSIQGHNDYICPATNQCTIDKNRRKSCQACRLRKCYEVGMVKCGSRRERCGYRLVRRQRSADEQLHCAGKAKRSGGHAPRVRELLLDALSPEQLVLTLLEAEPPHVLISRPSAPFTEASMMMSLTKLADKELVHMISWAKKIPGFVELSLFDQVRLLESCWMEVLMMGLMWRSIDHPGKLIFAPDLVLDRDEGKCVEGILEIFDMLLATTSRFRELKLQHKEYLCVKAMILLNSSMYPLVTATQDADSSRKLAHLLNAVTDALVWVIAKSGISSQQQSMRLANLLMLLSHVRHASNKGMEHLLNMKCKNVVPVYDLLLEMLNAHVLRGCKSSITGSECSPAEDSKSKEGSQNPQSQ

SMILES	relative binding affinity (RBA) [1]	relative binding affinity (RBA) [2]
CCCCOCCCCCCn1c(-c2ccc(O)cc2)c(C)c2cc(O)ccc21	3	–
Cc1c(-c2ccc(O)cc2)n(CCCCCCO)c2ccc(O)cc12	1.4	13
Cc1c(-c2ccc(O)cc2)n(Cc2ccc(O)cc2)c2ccc(O)cc12	1	10
COCCCCCCn1c(-c2ccc(O)cc2)c(C)c2cc(O)ccc21	2	11

Other lines, results leading:

relative binding affinity (RBA) [1]	relative binding affinity (RBA) [2]	SMILES
1.2	–	CCCCOc1ccc(Cn2c(-c3ccc(O)cc3)c(C)c3cc(O)ccc32)cc1
0.048	–	Cc1ccc(C(=O)NCCCCn2c(-c3ccc(O)cc3)c(C)c3cc(O)ccc32)cc1
6.5	11	COc1ccc(Cn2c(-c3ccc(O)cc3)c(C)c3cc(O)ccc32)cc1
0.24	2.17	CC(=O)NCCNCc1ccc(OCCCn2c(-c3ccc(O)cc3)c(C)c3cc(O)ccc32)cc1
0.084	–	CCSC(SCC)c1ccc(OCCCn2c(-c3ccc(O)cc3)c(C)c3cc(O)ccc32)cc1
